The source made the active and inactive calls.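 The calls were made as follows, unless noted: active = viability at or below 10% of carrier control in both of two separate runs; inconclusive = viability at or below 10% in only one of the two runs; inactive = the rest.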
Legend:
[1] = biological target: Pantothenate synthetase (Mycobacterium tuberculosis (strain ATCC 25618 / H37Rv)) (UniProt P9WIL5); assay: Coupled enzyme confirmation of inhibitors against recombinant Mtb PanC (AID 375; call rule not given here;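 also: 0% = full reaction with vehicle and 100% = no enzyme background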); settings: coupled enzyme assay; at 10 µM, stronger effect = higher value
Pantothenate synthetase (Mycobacterium tuberculosis (strain ATCC 25618 / H37Rv)), sequence (P9WIL5 whole entry, looked up): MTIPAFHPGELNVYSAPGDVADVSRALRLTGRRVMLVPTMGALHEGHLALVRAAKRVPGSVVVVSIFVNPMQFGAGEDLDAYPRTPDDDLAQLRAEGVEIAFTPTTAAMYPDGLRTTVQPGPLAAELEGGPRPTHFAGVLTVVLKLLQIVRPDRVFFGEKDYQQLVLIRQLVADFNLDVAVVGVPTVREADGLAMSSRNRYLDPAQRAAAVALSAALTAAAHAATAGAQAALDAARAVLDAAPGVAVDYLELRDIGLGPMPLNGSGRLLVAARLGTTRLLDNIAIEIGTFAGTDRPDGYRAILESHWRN

[2] = Her2 expression decrease, cell viability multiplex – SKBR3 breast tumor cells, AlphaScreen, ATP viability, primary screen (AID 461;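 active = Her2 level under about 52% in both replicate screens, with viability over 70% of control, limit read from the data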;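 as to Her2 level: lower value means less Her2 protein in the cells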;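 as to viability: percent of carrier control wells set as 100% viability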); settings: SKBR3 Her2 protein level, 18-24 h, measured here: SKBR3 viability, ATP luminescence, at 10 µM
[3] = biological target: Receptor tyrosine-protein kinase erbB-2 (Homo sapiens) (UniProt P04626); assay: as above; settings: 18-24 h, at 10 µM, stronger effect = lower value
Receptor tyrosine-protein kinase erbB-2 (Homo sapiens), sequence (P04626 whole entry, looked up): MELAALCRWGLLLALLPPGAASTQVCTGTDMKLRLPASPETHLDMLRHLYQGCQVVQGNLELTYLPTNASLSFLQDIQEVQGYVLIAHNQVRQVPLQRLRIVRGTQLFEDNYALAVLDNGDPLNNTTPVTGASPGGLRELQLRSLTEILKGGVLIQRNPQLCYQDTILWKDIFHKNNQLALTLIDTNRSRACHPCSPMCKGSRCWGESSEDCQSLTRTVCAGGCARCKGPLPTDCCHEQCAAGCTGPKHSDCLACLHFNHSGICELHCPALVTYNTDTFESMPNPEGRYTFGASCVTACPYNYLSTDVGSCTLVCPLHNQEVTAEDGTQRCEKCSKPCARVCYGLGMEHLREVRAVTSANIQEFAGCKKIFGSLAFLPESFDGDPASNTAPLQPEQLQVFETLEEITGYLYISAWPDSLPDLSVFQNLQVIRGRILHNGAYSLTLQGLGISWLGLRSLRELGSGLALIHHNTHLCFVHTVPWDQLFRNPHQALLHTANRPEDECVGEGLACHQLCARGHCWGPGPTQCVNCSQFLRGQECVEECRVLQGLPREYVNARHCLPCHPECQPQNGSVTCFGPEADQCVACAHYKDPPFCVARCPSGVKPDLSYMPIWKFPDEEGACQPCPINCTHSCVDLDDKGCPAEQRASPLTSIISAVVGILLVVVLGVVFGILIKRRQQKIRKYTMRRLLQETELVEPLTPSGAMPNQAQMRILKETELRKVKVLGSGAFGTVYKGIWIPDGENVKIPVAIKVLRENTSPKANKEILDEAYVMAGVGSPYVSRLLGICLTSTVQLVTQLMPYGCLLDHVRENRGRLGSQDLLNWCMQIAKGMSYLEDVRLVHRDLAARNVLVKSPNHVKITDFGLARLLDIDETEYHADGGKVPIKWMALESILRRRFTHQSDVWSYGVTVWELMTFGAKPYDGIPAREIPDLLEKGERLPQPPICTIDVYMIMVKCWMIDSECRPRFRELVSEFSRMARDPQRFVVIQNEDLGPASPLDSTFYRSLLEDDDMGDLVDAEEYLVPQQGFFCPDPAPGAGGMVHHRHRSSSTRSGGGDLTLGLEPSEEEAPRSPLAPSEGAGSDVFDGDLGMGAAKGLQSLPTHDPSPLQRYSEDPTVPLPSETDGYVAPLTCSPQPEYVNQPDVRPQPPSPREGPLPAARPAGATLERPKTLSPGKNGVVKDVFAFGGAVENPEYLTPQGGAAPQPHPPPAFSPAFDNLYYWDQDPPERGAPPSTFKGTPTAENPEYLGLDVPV

[4] = reduced viability of SK-BR-3 breast cancer cells – cell-based, 24 h, human, pilot screen (AID 572); settings: SK-BR-3 viability, CellTiter-Glo luminescence, at 10 µM, stronger effect = lower value;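 also: compound exposure lasted between 18 and 24 h rather than exactly 24 h; 100% = carrier-treated control wells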
[5] = HUVEC growth inhibition – cell-based, human, primary screen (AID 575;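 active = viability at or below 30% in both replicate assays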;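 also: 100% = median of untreated cell wells with 0.1% DMSO on each plate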); settings: HUVEC proliferation, CellTiter-Glo luminescence, 72 h; at 10 µM; stronger effect = lower value
Procedure, shortened: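 Test system: primary human umbilical vein endothelial cells. Quantity: 1250 cells/well. Compound: single 10 µM dose, 0.1% DMSO, from 5x medium stock. Timing: 72 h treatment at 37 °C. Detection: ATP-based CellTiter-Glo luminescent read. Benchmarks: vehicle and MePR control wells. Format: 384-well plates coated with collagen.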

[6] = H69AR cell proliferation blockers – human, duplicate replicates, primary screen (AID 580;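 active = viability at or under a set limit in both replicates, limit being median viability minus 3 SD, cut at about 48% in these data, passing the limit was not always enough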;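 also: 100% = mean luminescence of untreated wells and 0% = no signal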); settings: H69AR lung tumor cells viability, ATP luminescence, 72 h; at 10 µM; stronger effect = lower value
[7] = MRP1 drug-resistance reversers in H69AR cells – cell-based, doxorubicin co-treatment, pilot screen (AID 601;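 active = viability loss from added drug above about 55%, and viability with drug at most 40%, in both replicates, limit read from the data, passing the limit was not always enough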); settings: CellTiter-Glo, 72 h, at 10 µM; for differential viability (reversal): stronger effect = higher value
[8] = yeast transport mutant growth inhibition pilot in 384-well plates, post-Golgi transport modulator project (AID 636; in the data active = inhibition above about 31%); settings: absorbance 615 nm, about 18 h, stronger effect = higher value
[9] = growth suppression of yeast trafficking mutant, preliminary HTS, modulators of trafficking downstream of Golgi apparatus project, 1536-format plate, OD 615 nm (AID 637; in the data active = inhibition above about 30%); settings: yeast transport mutant growth, absorbance 615 nm, 18 h; stronger effect = higher value
[10] = H69AR cells + 2 uM doxorubicin, measured here: viability with 2 uM doxorubicin, stronger effect = lower value
[11] = H69AR cells, compound alone cytotoxicity

Structure (SMILES) | inhibition [1] | viability [2] | Her2 level [3] | viability [4] | viability [5] | viability [6] | differential viability (reversal) ([7]; H69AR cells + 2 uM doxorubicin) | viability [7, 10] | viability [7, 11] | inhibition [8] | inhibition [9]
O=C(Cn1c2c(c(-c3ccccc3Cl)cc1=O)CCC2)N1CCC2(CC1)OCCO2 | 6% (inactive) | 102% | 115% (inactive) | 102% (inactive) | 108% (inactive) | 96.8% (inactive) | -15.4% (inactive) | 112% | 96.8% | -1.18% (inactive) | -6.61% (inactive)
CCN1CCN(C(=O)COc2cc(=O)n(CC)c3ccccc23)CC1 | 0% (inactive) | 80.5% | 104% (inactive) | 80.5% (inactive) | 89.2% (inactive) | 90.3% (inactive) | 22.7% (inactive) | 67.6% | 90.3% | 0.38% (inactive) | 0.67% (inactive)
N#Cc1ccccc1Cn1cc(C(=O)C2CC2)c2ccccc21 | 0% (inactive) | 86% | 103% (inactive) | 86% (inactive) | 81.5% (inactive) | 59.4% (inactive) | -32.4% (inactive) | 91.8% | 59.4% | -3.38% (inactive) | -5.5% (inactive)
COc1ccc(CN2CCN(C(=O)Cc3ccccc3)CC2)c(OC)c1 | 0% (inactive) | 93% | 90% (inactive) | 93% (inactive) | 89.9% (inactive) | 97.3% (inactive) | 9.87% (inactive) | 87.4% | 97.3% | -6.08% (inactive) | 1.59% (inactive)
CC(=NCc1ccc2c(c1)OCO2)c1c(O)n(C)c(=O)n(C)c1=O | 6% (inactive) | 94% | 90% (inactive) | 94% (inactive) | 92.8% (inactive) | 98% (inactive) | 1.15% (inactive) | 96.9% | 98% | -4.42% (inactive) | -2% (inactive)
CC(C)(C)C(O)C(Oc1ccc(Cl)cc1)n1cncn1 (configuration not stated) | 9% (inactive) | 86.5% | 83.5% (inactive) | 86.5% (inactive) | 88.2% (inactive) | 87.2% (inactive) | 5.54% (inactive) | 81.7% | 87.2% | -4.46% (inactive) | 94% (active)
COCCOC(=O)C1=C(N)Oc2c(c(=O)oc3ccccc23)C1c1ccncc1 (configuration not stated) | 10% (inactive) | 122% | 72% (inactive) | 122% (inactive) | 98.5% (inactive) | 92% (inactive) | 4.34% (inactive) | 87.7% | 92% | -2.76% (inactive) | -2.22% (inactive)
O=C(NC1(C(F)(F)F)Oc2ccc(Cl)cc2O1)N1CCC2(CC1)OCCO2 (configuration not stated) | 1% (inactive) | 91.5% | 87.5% (inactive) | 91.5% (inactive) | 58.5% (inactive) | 27.9% (active) | -23.8% (inactive) | 51.7% | 27.9% | -2.47% (inactive) | -5.56% (inactive)
O=C(c1ccncc1)C12CN3CN(CN(C3)C1)C2 | 0% (inactive) | 115% | 114% (inactive) | 115% (inactive) | 97.6% (inactive) | 89.5% (inactive) | 5.16% (inactive) | 84.4% | 89.5% | -3.25% (inactive) | -2.5% (inactive)
C=CCn1c(O)c(C=NCCN(C)C)c(=O)[nH]c1=O | 0% (inactive) | 97.5% | 108% (inactive) | 97.5% (inactive) | 110% (inactive) | 97.2% (inactive) | 3.12% (inactive) | 94.1% | 97.2% | -0.39% (inactive) | -0.98% (inactive)
CCCCOc1ccc(CN2CCN(CCO)CC2)cc1 | 0% (inactive) | 74% | 91.5% (inactive) | 74% (inactive) | 94.7% (inactive) | 90.1% (inactive) | 12.2% (inactive) | 77.9% | 90.1% | 1.17% (inactive) | -1.64% (inactive)
O=C(CCCN1CCC2(CC1)C(=O)NCN2c1ccccc1)c1ccc(F)cc1 | 1% (inactive) | 98% | 65% (inactive) | 98% (inactive) | 96.2% (inactive) | 87.8% (inactive) | -9.21% (inactive) | 97% | 87.8% |  | 
CC(C)C(=O)N1CCN(CCN=Cc2c(O)n(C)c(=O)n(C)c2=O)CC1 | 3% (inactive) | 100% | 116% (inactive) | 100% (inactive) | 122% (inactive) | 96.5% (inactive) | -0.17% (inactive) | 96.7% | 96.5% | -5.39% (inactive) | -1.48% (inactive)
COc1ccccc1N1CCN(Cc2c(F)cccc2F)CC1 | 1% (inactive) | 89% | 88.5% (inactive) | 89% (inactive) | 107% (inactive) | 94.2% (inactive) | -2.56% (inactive) | 96.8% | 94.2% | -1.69% (inactive) | 0.98% (inactive)
Cc1ccc(O)c(CN2CCN(c3ccccc3)CC2)c1 | 13% (inactive) | 94% | 88.5% (inactive) | 94% (inactive) | 101% (inactive) | 85.5% (inactive) | 11.5% (inactive) | 74% | 85.5% | -8.38% (inactive) | 1.33% (inactive)
CCOc1cc2[nH]c(=S)n(CCCC(=O)N3CCC4(CC3)OCCO4)c(=O)c2cc1OCC | 0% (inactive) | 88.5% | 85.5% (inactive) | 88.5% (inactive) | 78.2% (inactive) | 89.2% (inactive) | -4% (inactive) | 93.2% | 89.2% | -4.59% (inactive) | -4.75% (inactive)
COc1ccc(OC)c(C(O)C(C)N)c1 (configuration not stated) | 0% (inactive) | 104% | 118% (inactive) | 104% (inactive) | 108% (inactive) | 98.1% (inactive) | -7.17% (inactive) | 105% | 98.1% |  | 
CCNc1ccc(P(=S)(N(C)C)N(C)C)cc1 | 1% (inactive) | 91% | 93% (inactive) | 91% (inactive) | 115% (inactive) | 88.2% (inactive) | -16.7% (inactive) | 105% | 88.2% | -7.92% (inactive) | -4.6% (inactive)
Oc1ccc(C2NCc3ccccc3-n3cccc32)cc1Cl (configuration not stated) | 0% (inactive) | 98.5% | 74.5% (inactive) | 98.5% (inactive) | 112% (inactive) | 83.8% (inactive) | 1.1% (inactive) | 82.7% | 83.8% | -6.18% (inactive) | -3.17% (inactive)
CC1CCC(C(=O)NC(C(=O)N2CCC3(CC2)OCCO3)C(C)C)CC1 (configuration not stated) | 3% (inactive) | 96.5% | 98.5% (inactive) | 96.5% (inactive) | 114% (inactive) | 99.5% (inactive) | 8.49% (inactive) | 91% | 99.5% | -6.36% (inactive) | -5.25% (inactive)
CN(C)[C@@H]1C(=O)C(C(N)=O)=C(O)[C@@]2(O)C(=O)C3=C(O)c4c(O)ccc(Cl)c4[C@@](C)(O)C3C[C@@H]12 (some centres not stated) | 1% (inactive) | 119% | 104% (inactive) | 119% (inactive) | 104% (inactive) | 96.8% (inactive) | 2.32% (inactive) | 94.5% | 96.8% |  | 
CCOc1ccc(Br)c(C2(O)CC(C)N(C)CC2C)c1 (configuration not stated) | 1% (inactive) | 80.5% | 80.5% (inactive) | 80.5% (inactive) | 68.2% (inactive) | 96.7% (inactive) | 19.5% (inactive) | 77.1% | 96.7% | -6% (inactive) | -1.48% (inactive)
Cc1cc(C)c(C(=O)CN2CCOCC2)c(C)c1 | 2% (inactive) | 105% | 98.5% (inactive) | 105% (inactive) | 83.7% (inactive) | 74% (inactive) | -6.78% (inactive) | 80.7% | 74% | -5.19% (inactive) | -0.33% (inactive)
O=c1[nH]c(=O)n(Cc2ccccc2)c(O)c1C=NCCCO | 8% (inactive) | 100% | 96.5% (inactive) | 100% (inactive) | 94.1% (inactive) | 117% (inactive) | 27.1% (inactive) | 89.9% | 117% | -6.13% (inactive) | -0.65% (inactive)
COc1ccc2[nH]cc(CCN(C)C)c2c1 | 0% (inactive) | 108% | 126% (inactive) | 108% (inactive) | 86.3% (inactive) | 108% (inactive) | 8.63% (inactive) | 99.5% | 108% |  | 
CCOC(=O)C1CCCCC12C(C#N)=C(N)Oc1n[nH]c(C)c12 (configuration not stated) | 0% (inactive) | 91.5% | 94.5% (inactive) | 91.5% (inactive) | 96% (inactive) | 93.3% (inactive) | -6.3% (inactive) | 99.6% | 93.3% | 0.66% (inactive) | 25.1% (inactive)
Cc1ccc(C(=O)C2CN3CCC2CC3)cc1 (configuration not stated) | 0% (inactive) | 93% | 91% (inactive) | 93% (inactive) | 94.3% (inactive) | 97.6% (inactive) | 4.27% (inactive) | 93.3% | 97.6% | -4.55% (inactive) | 4.5% (inactive)
CCC(=NCCCN1CCOCC1)c1c(O)n(Cc2ccccc2)c(=O)[nH]c1=O | 0% (inactive) | 108% | 107% (inactive) | 108% (inactive) | 84.3% (inactive) | 89.2% (inactive) | -1.53% (inactive) | 90.7% | 89.2% | -5.41% (inactive) | -5.56% (inactive)
Cc1ccc(C)c(NC(=O)CSc2nnc([C@@H](N)Cc3c[nH]c4ccccc34)o2)c1 | 6% (inactive) | 101% | 94.5% (inactive) | 101% (inactive) | 86.9% (inactive) | 106% (inactive) | 13.5% (inactive) | 92.9% | 106% | -5.2% (inactive) | -4.13% (inactive)
COC(=O)CC1(Cc2ccccc2)C(=O)NC(=O)NC1=O | 0% (inactive) | 92.5% | 96.5% (inactive) | 92.5% (inactive) | 86.8% (inactive) | 102% (inactive) | 13.1% (inactive) | 88.4% | 102% | -5.07% (inactive) | -0.98% (inactive)

From PubChem BioAssay
